{"source": "ChEMBL document CHEMBL4665656", "about": "“Toxicity, bioactivity, release of HS in vivo and pharmaco-kinetics of HS-donors with thiophosphamide structure” (Eur J Med Chem, 2019)", "key": {"[1]": {"assay": "Induction of H2S generation assessed as half life at 150 uM incubated at 22 degC and pH 1.2 by fluorescence spectrophotometry", "format": "functional", "summary_of_the_method": "(§1)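 Donor at 150 µM final, mixed with 200 µM sulfonyl-azide fluorescent probe in buffer/acetonitrile (1:9) at set pH. Cuvette held in a water bath at 22 °C or 37 °C, with fluorescence read three times at intervals. H2S was quantified from a Na2S standard curve (0–200 µM, probe 200 µM).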"}, "[2]": {"test_system": "WI-38", "assay": "Cytotoxicity in human W138 cells assessed as growth inhibition incubated for 24 hrs by MTT assay", "format": "cell-based", "settings": "WI-38, 24 h", "summary_of_the_method": "(§2)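 Cells were grown in RPMI 1640 with 10% FBS at 37 °C and 10% CO2, seeded at 6×10^3 cells/well. Exposure was 24 h, with viability by MTT, in triplicate cultures. IC50 was reported as mean ± SD.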"}, "[3]": {"assay": "Induction of H2S generation assessed as Cmax at 150 uM incubated at 37 degC and pH 1.2 by fluorescence spectrophotometry", "format": "functional", "summary_of_the_method": "as §1"}, "[4]": {"assay": "Induction of H2S generation assessed as Cmax at 150 uM incubated at 22 degC and pH 1.2 by fluorescence spectrophotometry", "format": "functional", "summary_of_the_method": "as §1"}, "[5]": {"test_system": "HeLa", "assay": "Cytotoxicity in human HeLa cells assessed as growth inhibition incubated for 24 hrs by MTT assay", "format": "functional, cell-based", "summary_of_the_method": "as §2"}, "[6]": {"test_system": "HepG2", "assay": "Cytotoxicity in human HePG2 cells assessed as growth inhibition incubated for 24 hrs by MTT assay", "format": "functional, cell-based", "settings": "HepG2, 24 h", "summary_of_the_method": "as §2"}, "[7]": {"assay": "Induction of H2S generation assessed as half life at 150 uM incubated at 37 degC and pH 7.4 by fluorescence spectrophotometry", "format": "functional", "summary_of_the_method": "as §1"}, "[8]": {"assay": "Solubility of compound in water", "format": "physicochemical", "settings": "buffer"}, "[9]": {"assay": "Kinetic Solubility of compound", "format": "physicochemical"}, "[10]": {"test_system": "RAW264.7", "assay": "Anti-inflammatory activity in mouse RAW264.7 cells assessed as inhibition of LPS-induced TNFalpha production at 20 uM preincubated for 4 hr followed by LPS addition and measured after 24 hrs relative to control", "format": "functional, cell-based", "summary_of_the_method": "(§3)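 RAW264.7 cells given LPS 1 µg/mL with compound for 24 h, then lysed in RIPA and centrifuged. Protein was set to 0.1 mg/mL by BCA and mouse cytokine levels measured by sandwich ELISA kit. Four parallel groups, mean ± SD.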"}, "[11]": {"assay": "Induction of H2S generation assessed as Cmax at 150 uM incubated at 22 degC and pH 7.4 by fluorescence spectrophotometry", "format": "functional", "summary_of_the_method": "as §1"}, "[12]": {"test_system": "RAW264.7", "assay": "Anti-inflammatory activity in mouse RAW264.7 cells assessed as inhibition of LPS-induced IL-10 production at 20 uM preincubated for 4 hr followed by LPS addition and measured after 24 hrs", "format": "functional, cell-based", "summary_of_the_method": "as §3"}, "[13]": {"test_system": "A549", "assay": "Cytotoxicity in human A549 cells assessed as growth inhibition incubated for 24 hrs by MTT assay", "format": "functional, cell-based", "settings": "A549, 24 h", "summary_of_the_method": "as §2"}, "[14]": {"test_system": "MCF7", "assay": "Cytotoxicity in human MCF-7 cells assessed as growth inhibition incubated for 24 hrs by MTT assay", "format": "functional, cell-based", "settings": "MCF7, 24 h", "summary_of_the_method": "as §2"}, "[15]": {"assay": "Induction of H2S generation assessed as half life at 150 uM incubated at 37 degC and pH 1.2 by fluorescence spectrophotometry", "format": "functional", "summary_of_the_method": "as §1"}, "[16]": {"assay": "Induction of H2S generation assessed as Cmax at 150 uM incubated at 37 degC and pH 5 by fluorescence spectrophotometry", "format": "functional", "summary_of_the_method": "as §1"}, "[17]": {"assay": "Induction of H2S generation assessed as Cmax Induction of H2S generation assessed as Cmax at 150 uM incubated at 37 degC and pH 7.4 by fluorescence spectrophotometry", "format": "functional", "summary_of_the_method": "as §1"}, "[18]": {"assay": "Induction of H2S generation assessed as half life at 150 uM incubated at 37 degC and pH 8 by fluorescence spectrophotometry", "format": "functional", "summary_of_the_method": "as §1"}, "[19]": {"test_system": "HT-29", "assay": "Cytotoxicity in human HT-29 cells assessed as growth inhibition incubated for 24 hrs by MTT assay", "format": "functional, cell-based", "settings": "HT-29, 24 h", "summary_of_the_method": "as §2"}, "[20]": {"assay": "Cytotoxicity against rat H9C2 cells assessed as cell viability at 100 uM measured after 24 hrs by MTT assay", "format": "cell-based", "settings": "read-out: Activity"}, "[21]": {"assay": "Induction of H2S generation assessed as half life at 150 uM incubated at 22 degC and pH 7.4 by fluorescence spectrophotometry", "format": "functional", "summary_of_the_method": "as §1"}, "[22]": {"assay": "Induction of H2S generation assessed as Cmax at 150 uM incubated at 22 degC and pH 8 by fluorescence spectrophotometry", "format": "functional", "summary_of_the_method": "as §1"}, "[23]": {"assay": "Induction of H2S generation assessed as Cmax Induction of H2S generation assessed as Cmax at 150 uM incubated at 37 degC and pH 8 by fluorescence spectrophotometry", "format": "functional", "summary_of_the_method": "as §1"}, "[24]": {"assay": "Induction of H2S generation assessed as half life at 150 uM incubated at 22 degC and pH 8 by fluorescence spectrophotometry", "format": "functional", "summary_of_the_method": "as §1"}, "[25]": {"assay": "Induction of H2S generation assessed as half life at 150 uM incubated at 22 degC and pH 5 by fluorescence spectrophotometry", "format": "functional", "summary_of_the_method": "as §1"}, "[26]": {"assay": "Induction of H2S generation assessed as half life at 150 uM incubated at 37 degC and pH 5 by fluorescence spectrophotometry", "format": "functional", "summary_of_the_method": "as §1"}, "[27]": {"test_system": "RAW264.7", "assay": "Anti-inflammatory activity in mouse RAW264.7 cells assessed as inhibition of LPS-induced NO production preincubated for 4 hr followed by LPS addition and measured after 24 hrs relative to control", "format": "functional, cell-based", "settings": "dose 100.0 µM, time 28.0 hrs", "summary_of_the_method": "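RAW264.7 cells exposed to LPS 1 µg/mL with compound (20 and 100 µM) for 24 h. Nitrite in medium measured by Griess reagent, […], against a sodium nitrite standard curve (0–100 µM). Four parallel groups, mean ± SD.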"}, "[28]": {"assay": "Cytotoxicity against mouse RAW264.7 cells assessed as cell viability at 20 to 100 microM after 24 hrs by MTT assay", "format": "cell-based", "settings": "dose 20-100 µM, read-out: Activity", "summary_of_the_method": "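RAW264.7 macrophages in high-glucose DMEM with 10% heat-inactivated FBS, 37 °C, 5% CO2. LPS 1 µg/mL with or without compound (20 and 100 µM) for 24 h. Then MTT 4 h, formazan dissolved in DMSO, A570, expressed as % of control.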"}}, "note": "Calls of active or inactive are those of the source. The rule behind the calls is not given here."}
{"smiles": "O=C([O-])CNP([O-])(=S)c1ccccc1.[Li+].[Li+]", "note": "(stereo not drawn)", "values": [{"measurement": "T1/2", "setting": "[1]", "result": 2.94, "unit": "min"}, {"measurement": "IC50", "setting": "[2]", "result": 508, "unit": "µM"}, {"measurement": "Cmax", "setting": "[3]", "result": 103, "unit": "µM"}, {"measurement": "Cmax", "setting": "[4]", "result": 101, "unit": "µM"}, {"measurement": "IC50", "setting": "[5]", "result": 913, "unit": "µM"}, {"measurement": "IC50", "setting": "[6]", "result": 771, "unit": "µM"}, {"measurement": "T1/2", "setting": "[7]", "result": 3.66, "unit": "min"}, {"measurement": "solubility", "setting": "[8]", "result": "Soluble"}, {"measurement": "Kinetic_solubility", "setting": "[9]", "result": "Soluble"}, {"measurement": "Activity", "setting": "[10]", "result": "Active"}, {"measurement": "Cmax", "setting": "[11]", "result": 99.5, "unit": "µM"}, {"measurement": "Activity", "setting": "[12]", "result": "Active"}, {"measurement": "IC50", "setting": "[13]", "result": 378, "unit": "µM"}, {"measurement": "IC50", "setting": "[14]", "result": 876, "unit": "µM"}, {"measurement": "T1/2", "setting": "[15]", "result": 2.17, "unit": "min"}, {"measurement": "Cmax", "setting": "[16]", "result": 103, "unit": "µM"}, {"measurement": "Cmax", "setting": "[17]", "result": 102, "unit": "µM"}, {"measurement": "T1/2", "setting": "[18]", "result": 5.57, "unit": "min"}, {"measurement": "IC50", "setting": "[19]", "result": 912, "unit": "µM"}, {"measurement": "viability at 24 h, 100 µM", "setting": "[20]", "result": "> 90", "unit": "%"}, {"measurement": "T1/2", "setting": "[21]", "result": 4.93, "unit": "min"}, {"measurement": "Cmax", "setting": "[22]", "result": 99.4, "unit": "µM"}, {"measurement": "Cmax", "setting": "[23]", "result": 101, "unit": "µM"}, {"measurement": "T1/2", "setting": "[24]", "result": 6.44, "unit": "min"}, {"measurement": "T1/2", "setting": "[25]", "result": 3.19, "unit": "min"}, {"measurement": "T1/2", "setting": "[26]", "result": 2.41, "unit": "min"}, {"measurement": "Activity", "setting": "[27]", "result": "Dose-dependent effect"}, {"measurement": "viability at 24 h", "setting": "[28]", "result": 70, "unit": "%"}]}
